# Compound activity as filed in PubChem BioAssay.
# GASC-1 inh: inhibitors of human GASC-1 (JMJD2C) demethylase; Q9H3R0; GST-JMJD2C(1-420) H3K9me3 demethylation, DELFIA europium; inhibition, % at 2.35 µM; 0.069% of 330,000 active; AID 2099;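 active = more than half of a compound's replicate wells show inhibition beyond 50%, single wells judged on their own value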;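 also: signal counts dimethyl H3K9 product captured on neutravidin plate; 0% = median of DMSO wells and 100% = 0.3 times that DMSO median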
# Target sequence (Q9H3R0 1-420 limits assumed): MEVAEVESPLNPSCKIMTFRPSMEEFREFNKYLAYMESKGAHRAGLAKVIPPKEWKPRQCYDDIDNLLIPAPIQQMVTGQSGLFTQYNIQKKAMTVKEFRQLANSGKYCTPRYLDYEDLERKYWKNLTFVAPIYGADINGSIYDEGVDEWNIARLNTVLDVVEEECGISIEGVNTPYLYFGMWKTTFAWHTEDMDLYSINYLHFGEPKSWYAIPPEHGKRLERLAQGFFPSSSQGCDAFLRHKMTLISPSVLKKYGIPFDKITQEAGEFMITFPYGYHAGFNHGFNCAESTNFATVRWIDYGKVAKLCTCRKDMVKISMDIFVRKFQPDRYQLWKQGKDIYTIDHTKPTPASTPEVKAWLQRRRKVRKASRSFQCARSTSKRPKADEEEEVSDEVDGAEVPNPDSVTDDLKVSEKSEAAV
# GalR3 antagonist: human GalR3 antagonism. O60755. HEK293 GalR3-CNG cAMP membrane potential fluorescence; galR3 body fused to GalR1 C-terminus. inhibition, % at 3 µM. 0.44% of 360,000 active;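 active = inhibition above the screen-wide average plus 3 SD, cut at about 13% in these data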;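 also: forskolin and galanin both at EC90 stimulate the cells; cAMP rise reported by CNG channel membrane potential dye signal; 0% = forskolin plus galanin with DMSO and 100% = forskolin alone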
# Target sequence (O60755 1-299 limits assumed): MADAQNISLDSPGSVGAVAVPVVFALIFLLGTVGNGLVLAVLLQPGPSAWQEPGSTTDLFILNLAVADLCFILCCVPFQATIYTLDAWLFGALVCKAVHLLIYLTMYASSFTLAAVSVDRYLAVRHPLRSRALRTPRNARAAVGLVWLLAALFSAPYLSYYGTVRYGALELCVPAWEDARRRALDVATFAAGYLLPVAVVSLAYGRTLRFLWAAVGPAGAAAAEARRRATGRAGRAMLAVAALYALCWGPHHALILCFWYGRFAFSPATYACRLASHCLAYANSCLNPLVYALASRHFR
# Jurkat NFkB inh: inhibitors of the PMA/ionomycin-induced NF-kB reporter in Jurkat cells | PMA/ionomycin-induced NF-kB luciferase reporter, luminescence | inhibition, % at 4 µM | 0.53% of 330,000 active; in the data active = inhibition above about 50%
# NR2E3 ag-1: activates human NR2E3 receptor; 0.35% of 360,000 active; CHO-S Gal4-NCOR/VP16-NR2E3 two-hybrid, luciferase; Q9Y5X4; AID 602229; inhibition of corepressor binding, % at 3.98 µM;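 active = inhibition above the mean of all tested compounds plus 3 SD, cut at about 70% in these data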;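 also: 0% = DMSO with NR2E3 transfected cells and 100% = cells lacking NR2E3 construct; higher means lower luciferase signal from less NR2E3 corepressor binding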
# 697 NFkB inh: inhibitors of the PMA/ionomycin-induced NF-kB reporter in 697 B cells; 697 B-cell NF-kB luciferase reporter, 16 h; inhibition, % at 4 µM; 0.33% of 330,000 active; AID 435022; in the data active = inhibition above about 35%
# NR2E3 ag-2: agonists of human nuclear receptor NR2E3. GST-NR2E3/biotin-RetCOR TR-FRET, 1536-well. 0.12% of 320,000 active. AID 2300. inhibition of corepressor binding, % at 4.78 µM;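 active = percent inhibition above the cutoff of mean plus 3 SD of all tested compounds, set per screening campaign, cut at about 20% in these data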;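 also: 0% = DMSO wells and 100% = biotin wells as full block of FRET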
#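 Test system: GST-NR2E3 and biotin-RetCOR proteins | Quantity: 1.35 nM GST-tagged NR2E3 final | Medium: Tris pH 7.5 | Also added: 7 nM biotin-RetCOR | Dosing: Compound at 4.8 µM, single dose | Timing: 5 h at 4 °C | Detection: Time-resolved FRET | Read-out basis: Percent inhibition | Benchmarks: Biotin wells as high control, 0.6% DMSO wells as low control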
# NR2E3 ag confirm: NR2E3 agonism confirmed in two-hybrid assay; shares compounds with NR2E3 ag-1; CHO-S mammalian two-hybrid NR2E3-NCOR, luciferase luminescence; inhibition, % at 3.98 µM; 51% of 2,300 active;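 active = average inhibition above a cutoff equal to the mean inhibition of all tested compounds plus one SD, cut at about 70% in these data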;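 also: 0% = DMSO in NR2E3 cells and 100% = DMSO in cells lacking NR2E3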
# VP16 counter: reduces GAL4-VP16 reporter signal in NR2E3 counterscreen | shares compounds with NR2E3 ag-1 | 29% of 2,300 active | inhibition, % at 3.98 µM | CHO-S GAL4-VP16 luciferase reporter, luminescence;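 active = mean inhibition above a cutoff equal to the average over all tested compounds plus one standard deviation, cut at about 70% in these data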;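 also: luciferase from a UAS reporter driven by GAL4-VP16 transactivation; 0% = DMSO with VP16-transfected cells and 100% = DMSO with cells lacking VP16; higher means less reporter light so more repression of VP16 activity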
# * = called active by the depositor; i = inactive; x = not tested or not shown. Rows were chosen to be rich in hits. Some 1.5% of all compounds tested hit in one or more screens of this group.
SMILES,GASC-1 inh,GalR3 antagonist,Jurkat NFkB inh,NR2E3 ag-1,697 NFkB inh,NR2E3 ag-2,NR2E3 ag confirm,VP16 counter
Cc1ccccc1Oc1nc(-c2ccccn2)nc2ccccc12,-3.6,-7.7,3.6,65.9,-4.0,-2.2,26.6,29.3
CC(=O)Nc1ccc(NC(=O)CSc2nnc(NC(=O)C3CC(=O)N(c4ccc(F)cc4)C3)s2)cc1 (configuration not stated),0.8,-2.1,10.2,-18.7,17.3,1.1,x,x
O=C(N/N=C\c1c(O)ccc2ccccc12)c1ccc(O)cc1,-1.7,-3.8,5.8,-24.9,-7.7,1.9,x,x
C[C@H](NC(=O)[C@@H]1CCCN1C(=O)[C@@H]1CCCN1C(=O)OC(C)(C)C)c1ccccc1,x,-0.1,x,-17.4,x,x,x,x
O=C(NCCCCCCNC(=O)c1ccccc1O)c1ccccc1O,-3.8,-15.5,-16.0,66.5,13.6,1.2,88.0*,62.5
COc1ccccc1CNc1nc(NCc2ccccc2SC)c2sccc2n1,x,-9.7,x,80.1*,x,x,85.2*,69.7
Cc1ccc(-c2nn3c(C)nnc3c3ccccc23)cc1S(=O)(=O)NCCO,-21.1,-4.5,-4.9,-9.0,18.1,2.6,x,x
CN(Cc1cccnc1)C(=O)c1ccc(Cl)c(NS(=O)(=O)c2ccc(F)cc2)c1,x,-5.2,7.5,9.3,0.5,x,x,x
O=C(O)CC/C(=C\c1ccc(N2CCCC2)c([N+](=O)[O-])c1)c1nc2ccccc2s1,-2.7,-0.5,-8.9,-20.1,-9.5,5.5,x,x
COc1ccccc1CNc1nc(NCc2ccc3occc3c2)c2sccc2n1,x,-5.1,x,69.0,x,x,53.5,64.2
CCN(C[C@H]1N[C@@](C)(C(=O)OC)[C@H]2C(=O)N(C)C(=O)[C@@H]12)C(=O)c1ccccc1,x,-7.3,-9.4,-38.4,15.1,x,x,x
Cc1cccc(NC(=S)NNc2ncc(C(F)(F)F)cc2Cl)c1,2.7,0.2,1.8,-15.8,-39.5,1.3,x,x
Cc1ccccc1-c1nnn(Cc2cccc(S(=O)(=O)N3CCOCC3)c2)n1,12.6,-6.9,2.0,64.1,8.4,-1.4,13.3,30.6
COc1ccc(CCNC(=O)c2cc3cc(Cl)ccc3nc2N)cc1OC,x,x,x,66.3,x,x,67.5,65.5
Cc1ccc(S(=O)(=O)N2[C@@H](c3ccc(Cl)cc3)C(C(=O)O)=CC[C@H]2c2ccc(Cl)cc2)cc1,0.8,2.5,-9.2,61.8,21.2,-1.2,24.2,22.1
COc1cccc(CN2CCN(C(=O)[C@H]3O[C@@H](n4cnc5c(N)ncnc54)[C@H](O)[C@@H]3O)CC2=O)c1,x,-2.7,x,17.5,x,x,x,x
CCOC(=O)C(C)Oc1cccc2c(=O)n(CC(=O)Nc3ccc4c(c3)OCCO4)ccc12 (configuration not stated),i,x,-12.1,-4.7,3.7,-2.1,x,x
Cc1ccc(Cc2cnc(NC(=O)c3ccco3)s2)cc1,10.9,-8.0,-93.9,-157.9,-236.3,1.4,x,x
CCn1nc(C)cc1C(=O)NC1CCCc2c1cnn2-c1ccc(C)c(C)c1 (configuration not stated),-5.1,-7.0,42.7,57.9,-38.9,-2.3,55.0,40.0
C/C=C(/C)C(=O)OC1CC(C)(C)C[C@H]2C3=CC[C@@H]4[C@@]5(C)CCC(O[C@@H]6O[C@@H](C(=O)O)[C@@H](O)C(O[C@@H]7OC[C@H](O)[C@@H](O)[C@@H]7O[C@@H]7OC(CO)C(O)[C@@H](O)[C@@H]7O)C6O[C@@H]6OC(CO)C(O)C(O)C6O)[C@@](C)(CO)[C@@H]5CC[C@]4(C)[C@]3(C)CC(O)[C@@]12CO (some centres not stated),-8.5,x,-0.4,48.0,5.9,x,40.1,17.1
CCOc1cc2nc(-c3ccc(OC)c(OC)c3)nc(N3CC(C)OC(C)C3)c2cc1OC (configuration not stated),-29.1,x,11.8,x,2.6,1.5,x,x
C/C(=N\NC(=S)NC1CCCCC1)c1ccccc1,0.4,-7.1,-47.8,55.3,-71.6,-1.7,26.8,-43.2
c1ccc(N2CCN(c3nc(-c4ccccn4)nc4ccccc34)CC2)cc1,-0.9,-5.7,5.2,99.5*,-4.1,-0.4,22.7,15.1
CCc1[nH]nc(C(=O)NC2CCCc3c2cnn3-c2cc(C)cc(C)c2)c1C (configuration not stated),10.1,2.9,-20.1,61.4,-170.9,1.6,54.3,-7.5
COc1ccccc1CNc1nc(NCc2ccccc2OC)c2sccc2n1,x,-6.0,x,75.1*,x,x,75.0*,57.3
SMILES,GASC-1 inh,GalR3 antagonist,Jurkat NFkB inh,NR2E3 ag-1,697 NFkB inh,NR2E3 ag-2,NR2E3 ag confirm,VP16 counter
CCC(=O)N1CCc2cc(S(=O)(=O)Nc3ccc4c(c3)OCCO4)ccc21,22.0,-5.8,14.8,53.3,-23.5,-1.5,88.9*,78.2*
CCc1ccc(NC(=O)c2ccc(F)c(S(=O)(=O)NCC3COc4ccccc4O3)c2)cc1 (configuration not stated),4.2,-2.8,9.0,56.8,-35.5,-0.6,55.3,46.2
CCCc1cc(=O)[nH]c(SCC(=O)N2CCN(S(=O)(=O)c3ccc(C)cc3)C2)n1,-20.7,0.7,-0.4,-6.5,-4.6,4.1,x,x
CCN(CC)S(=O)(=O)c1ccc(N/N=C/c2cc(OC)c(OC)cc2OC)nc1,1.2,-9.7,3.1,7.4,-2.5,-1.9,x,x
CCOC(=O)Cc1nnc2c(Nc3ccccc3F)nc3nonc3n12,1.4,6.8,7.8,71.2*,17.7,0.5,74.0*,44.3
Cc1nn(C(=O)c2cccc([N+](=O)[O-])c2)c(C)c1Sc1ccccc1,-67.0,-5.3,-1.6,24.2,6.7,3.1,x,x
CCCn1nnnc1NC(=O)c1ccc(C)cc1Cl,1.7,-6.0,-10.0,-4.2,-12.7,4.6,x,x
CCc1ccc(-c2nc(CSCC(=O)NCCCN3CCCC3=O)c(C)o2)cc1,-8.2,-3.9,16.3,71.2*,32.2,-0.3,89.7*,63.2
CC(C)Cc1ccc(C(C)C(=O)Nc2cccnc2)cc1 (configuration not stated),1.8,-11.9,44.8,50.3,-13.3,0.5,88.6*,75.9*
O=c1cc(CSc2ccc(Cl)cc2)nc(-c2ccccn2)[nH]1,-19.4,-3.3,-9.8,101.3*,-25.4,-0.4,97.8*,60.0
Cc1nn(Cc2ccc(C(=O)Nc3nccs3)cc2)c(C)c1Cl,-1.3,-4.7,17.2,68.3,-2.6,3.0,62.6,42.6
CSC1SCC2C(=O)N(C)C(C(C)C)C(=O)OCC(NC(=O)c3cnc4ccccc4n3)C(=O)NC(C)C(=O)N(C)C1C(=O)N(C)C(C(C)C)C(=O)OCC(NC(=O)c1cnc3ccccc3n1)C(=O)NC(C)C(=O)N2C (configuration not stated),x,-6.1,x,102.8*,x,x,98.3*,94.9*
CCc1ccccc1OCC(=O)N1CCN(c2ncccn2)CC1,x,-3.4,1.9,4.2,13.4,x,x,x
Cc1ccc(C)c(-n2sc3ccc(F)cc3c2=O)c1,8.7,-4.5,-0.9,63.2,1.9,1.2,-18.3,-17.2
COc1ccc(CNC(=S)N/N=C(\C)c2ccc(OC)cc2)cc1,-10.7,-6.0,-1.1,50.9,-4.1,1.2,-14.4,-12.2
Cc1nc2ccc(C(=O)N(C)Cc3ccccc3)cn2c1N(C)C(=O)CCc1ccccc1,x,2.5,x,-0.3,x,x,x,x
O=C(c1cccs1)N1CCc2ccccc21,4.8,-5.8,-62.1,-47.9,-26.2,0.8,x,x
